# Assay results reported in ChEMBL document CHEMBL3046177, “Plant growth inhibitory activity of p-hydroxyacetophenones and tremetones from Chilean endemic Baccharis species and some analogous: a comparative study” (J Agric Food Chem, 2002).
# Activity calls are given as the source filed them. No cut-off for these calls is given here.
# How the values were obtained:
# [1] = system: Lolium multiflorum; experiment: Phytotoxicity against Lolium multiflorum (Italian ryegrass) assessed as inhibition of seed respiration during germination after 24 hr; assay type: functional, organism-based
# How it was run: (§1)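 Oxygen uptake of germinating seeds measured polarographically with a Clark-type electrode at 25 °C in a nonilluminated cell over 5 and 10 min, at several compound concentrations. Expressed as percent of control (100%). Three experiments; RI50 from Probit analysis.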
# [2] = system: Lactuca sativa; experiment: Phytotoxicity against Lactuca sativa (lettuce) assessed as inhibition of seed germination after 48 hr; assay type: functional
# How it was run: (§2)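 Seeds of uniform size on Whatman No.1 filter paper in 85 mm Petri dishes, wetted with 8 or 10 mL deionized water or test solution (MeOH < 1%); controls got matching water/methanol. Sealed, incubated at 28 °C in the dark, scored at 48 h intervals; germination = 1 mm radicle extrusion. Three replicates.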
# [3] = system: Lolium multiflorum (ryegrass); experiment: Phytotoxicity against Lolium multiflorum (ryegrass) assessed as inhibition of seed germination at 500 uM after 48 hr
# [4] = system: Physalis ixocarpa; experiment: Phytotoxicity against Physalis ixocarpa assessed as inhibition of seed respiration during germination after 24 hr; assay type: functional, organism-based; how it was run: as §1
# [5] = system: Physalis ixocarpa; experiment: Increase of shoot development during seeding stage in Physalis ixocarpa up to 50 uM after 120 hr; assay type: functional, organism-based
# How it was run: (§3)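 Petri-dish seedling assay on filter paper wetted with test solution (MeOH < 1%), 28 °C in the dark. Coleoptile/hypocotyl and root lengths of all germinated seeds measured after 120 h, then plants dried to constant weight at 40 °C. Three replicates; 50% inhibitory concentrations by Probit analysis of percent inhibition versus concentration.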
# [6] = system: Lactuca sativa; experiment: Phytotoxicity against Lactuca sativa (lettuce) assessed as inhibition of root development during seeding stage after 120 hr; assay type: functional, organism-based; conditions: for IC50: read-out: I50; how it was run: as §3
# [7] = system: Trifolium pratense; experiment: Phytotoxicity against Trifolium pratense (red clover) assessed as inhibition of seed respiration during germination after 24 hr; assay type: functional, organism-based; how it was run: as §1
# [8] = system: Trifolium pratense; experiment: Phytotoxicity against Trifolium pratense (red clover) assessed as inhibition of shoot development during seeding stage after 120 hr; assay type: functional, organism-based; conditions: for IC50: read-out: I50; how it was run: as §3
# [9] = system: Lolium multiflorum; experiment: Phytotoxicity against Lolium multiflorum (Italian ryegrass) assessed as inhibition of shoot development during seeding stage after 120 hr; assay type: functional, organism-based; conditions: for IC50: read-out: I50; how it was run: as §3
# [10] = system: Lactuca sativa; experiment: Phytotoxicity against Lactuca sativa (lettuce) assessed as inhibition of seed respiration during germination after 24 hr; assay type: functional, organism-based; how it was run: as §1
# [11] = system: Trifolium pratense; experiment: Increase of root development during seeding stage in Trifolium pratense (red clover) at 50 to 300 uM after 120 hr; assay type: functional, organism-based; how it was run: as §3
# [12] = system: Lolium multiflorum; experiment: Phytotoxicity against Lolium multiflorum (Italian ryegrass) assessed as inhibition of root development during seeding stage after 120 hr; assay type: functional, organism-based; conditions: for IC50: read-out: I50; how it was run: as §3
# [13] = system: Physalis ixocarpa; experiment: Phytotoxicity against Physalis ixocarpa assessed as inhibition of shoot development during seeding stage after 120 hr; assay type: functional, organism-based; conditions: for IC50: read-out: I50; how it was run: as §3
# [14] = system: Lolium multiflorum; experiment: Phytotoxicity against Lolium multiflorum (Italian ryegrass) assessed as inhibition of seed germination after 48 hr; assay type: functional; how it was run: as §2
# [15] = system: Physalis ixocarpa; experiment: Phytotoxicity against Physalis ixocarpa assessed as inhibition of root development during seeding stage after 120 hr; assay type: functional, organism-based; conditions: for IC50: read-out: I50; how it was run: as §3
# [16] = system: Trifolium pratense; experiment: Phytotoxicity against Trifolium pratense (red clover) assessed as inhibition of root development during seeding stage after 120 hr; assay type: functional, organism-based; conditions: for IC50: read-out: I50; how it was run: as §3
# [17] = system: Physalis ixocarpa; experiment: Phytotoxicity against Physalis ixocarpa assessed as inhibition of seed germination after 48 hr; assay type: functional; how it was run: as §2
# [18] = system: Lactuca sativa; experiment: Increase of root development during seeding stage in Lactuca sativa (lettuce) at 50 to 300 uM after 120 hr; assay type: functional, organism-based; how it was run: as §3
# [19] = system: Lolium multiflorum; experiment: Phytotoxicity against Lolium multiflorum (Italian ryegrass) assessed as inhibition of seed germination at 500 uM after 48 hr; assay type: functional; how it was run: as §2
# [20] = system: Trifolium pratense; experiment: Increase of shoot development during seeding stage in Trifolium pratense (red clover) at 200 uM after 120 hr; assay type: functional, organism-based; how it was run: as §3
# [21] = system: Lactuca sativa; experiment: Phytotoxicity against Lactuca sativa (lettuce) assessed as inhibition of shoot development during seeding stage after 120 hr; assay type: functional, organism-based; conditions: for IC50: read-out: I50; how it was run: as §3
# [22] = system: Trifolium pratense; experiment: Phytotoxicity against Trifolium pratense (red clover) assessed as inhibition of seed germination after 48 hr; assay type: functional; how it was run: as §2
# [23] = system: Spinacia oleracea; experiment: Inhibition of H+ uptake in Spinacia oleracea (spinach) chloroplasts; assay type: functional
# How it was run: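 Spinach thylakoids (from isolated chloroplasts, in sorbitol/tricine/MgCl2/NaCl buffer, pH 7.8) in 100 mM sorbitol, 5 mM MgCl2, 10 mM KCl, 1 mM Na+-tricine, pH 8, with 50 µM methyl viologen. Illuminated at 20 °C through 1% CuSO4 filter. H+ uptake recorded as pH rise from 8.0 to 8.1 with combination microelectrode on expanded scale.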
# [24] = system: Physalis ixocarpa; experiment: Phytotoxicity against Physalis ixocarpa assessed as inhibition of seed respiration during germination after 72 hr; assay type: functional, organism-based; conditions: read-out: I50; how it was run: as §1
# [25] = system: Phaseolus vulgaris; experiment: Inhibition of mitochondrial respiration in Phaseolus vulgaris root mitochondria assessed as reduction of oxygen uptake; assay type: functional; conditions: read-out: I50
# How it was run: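 Mitochondria from roots of 72 h dark-grown (28 °C) bean seedlings, Percoll-gradient purified, 0.3-0.5 mg protein (Bradford) per run; integrity checked with HCN. Compounds in 0.5% methanol added after a constant state 3 rate with […] was reached. O2 uptake by Clark electrode; control is mitochondria with 0.5% MeOH. Three experiments; I50 by Probit.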
# [26] = system: Lactuca sativa; experiment: Phytotoxicity against Lactuca sativa (lettuce) assessed as inhibition of seed respiration during germination after 72 hr; assay type: functional, organism-based; conditions: read-out: I50; how it was run: as §1
# [27] = Antioxidant activity assessed as inhibition of bleaching of water soluble crocin measured every 5 min by spectrophotometric analysis; assay type: functional
# How it was run: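 Aqueous mixture of 10 µM crocin, 1 mM t-BuOOH and 0.5 M t-BuOH with serial dilutions of test compound, placed under UV254 light; crocin bleaching (absorbance decrease) and fluorescence emission at 440 and 470 nm followed every 5 min. Three experiments, mean ± SEM.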
# [28] = system: Spinacia oleracea; experiment: Inhibition of ATP synthesis in Spinacia oleracea (spinach) chloroplasts; assay type: functional
# How it was run: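 Spinach thylakoids in 100 mM sorbitol, 5 mM MgCl2, 10 mM KCl, 1 mM Na+-tricine, pH 8, with 50 µM methyl viologen as Hill-reaction electron acceptor. Illuminated at 20 °C through 1% CuSO4 filter. ATP synthesis measured titrimetrically.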
# [29] = system: Trifolium pratense; experiment: Phytotoxicity against Trifolium pratense (red clover) assessed as inhibition of seed respiration during germination after 72 hr; assay type: functional, organism-based; conditions: read-out: I50; how it was run: as §1
# [30] = system: Lolium multiflorum; experiment: Phytotoxicity against Lolium multiflorum (Italian ryegrass) assessed as inhibition of seed respiration during germination after 72 hr; assay type: functional, organism-based; conditions: read-out: I50; how it was run: as §1
SMILES,I50 [1],GI50 [2],I50 [4],I50 [7],I50 [10],GI50 [14],GI50 [17],GI50 [22],IC50 [6] [µM],IC50 [8] [µM],IC50 [9] [µM],IC50 [12] [µM],IC50 [13] [µM],IC50 [15] [µM],IC50 [16] [µM],IC50 [21] [µM],also measured
CC(=O)c1ccc(Br)cc1,inactive,inactive,inactive,inactive,inactive,inactive,inactive,inactive,–,–,–,–,–,–,–,–,inhibition at 500 µM [3]: 30%; Activity [5]: Active; I50 [6]: inactive; I50 [8]: inactive; I50 [9]: inactive; Activity [11]: Active; I50 [12]: inactive; I50 [13]: inactive; I50 [15]: inactive; I50 [16]: inactive; Activity [18]: Active; inhibition at 500 µM [19]: 30%; Activity [20]: Active; I50 [21]: inactive
"CC(=O)c1ccc2c(c1)C[C@H](C(C)C)O2 [10,11-DIHYDRO TREMETONE]",inactive,25.9 µM,inactive,inactive,inactive,31.5 µM,24.7 µM,27.9 µM,17.4,23.2,29.3,31.9,20.1,19.1,28.6,17.3,–
CC(=O)c1ccc(O)cc1 [4-HYDROXYACETOPHENONE],–,45.3 µM,–,–,–,14.4 µM,15 µM,28.5 µM,45.5,34.4,17.1,19,10.8,10.8,29.5,48.5,inhibition [23]: Dose-dependent effect; IC50 ([23]; read-out: I50): 74.5 µM; IC50 [24]: 52.9 µM; IC50 [25]: 121 µM; IC50 [26]: 43 µM; inhibition [27]: Active; inhibition [28]: Dose-dependent effect; IC50 [29]: 53 µM; IC50 [30]: 41 µM
